Active and inactive are the calls of the source. The rule behind the calls is not given here.
System: not listed separately
Experiment: Selectivity ratio for Escherichia coli TrmD over human SET7/9
Conditions: not given

SMILES	Selectivity ratio
NC1CCN(Cc2ccc(CNC(=O)c3csc4nc[nH]c(=O)c34)cc2)CC1	50
O=C(NCc1ccc(CNCc2ncc[nH]2)cc1)c1csc2nc[nH]c(=O)c12	50
NCc1ccc(CNC(=O)c2csc3nc[nH]c(=O)c23)cc1	50
O=C(NCc1ccc(CN2CCNCC2)cc1)c1csc2nc[nH]c(=O)c12	50
NCCNCc1ccc(CNC(=O)c2csc3nc[nH]c(=O)c23)cc1	50
NCCN1CCN(Cc2ccc(CNC(=O)c3csc4nc[nH]c(=O)c34)cc2)CC1	50
O=C(NCc1ccc(CN2CCC(O)CC2)cc1)c1csc2nc[nH]c(=O)c12	50
NC1CCCN(Cc2ccc(CNC(=O)c3csc4nc[nH]c(=O)c34)cc2)C1 (stereo not drawn)	50
N=C(NCc1ccc(CNC(=O)c2csc3nc[nH]c(=O)c23)cc1)NC1CC1	50
O=C(NCc1ccc(CN2CCC(O)C2)cc1)c1csc2nc[nH]c(=O)c12 (stereo not drawn)	50

Target: T1, Histone-lysine N-methyltransferase SETD7 (Homo sapiens) (UniProt Q8WTS6)
T1 sequence (whole entry): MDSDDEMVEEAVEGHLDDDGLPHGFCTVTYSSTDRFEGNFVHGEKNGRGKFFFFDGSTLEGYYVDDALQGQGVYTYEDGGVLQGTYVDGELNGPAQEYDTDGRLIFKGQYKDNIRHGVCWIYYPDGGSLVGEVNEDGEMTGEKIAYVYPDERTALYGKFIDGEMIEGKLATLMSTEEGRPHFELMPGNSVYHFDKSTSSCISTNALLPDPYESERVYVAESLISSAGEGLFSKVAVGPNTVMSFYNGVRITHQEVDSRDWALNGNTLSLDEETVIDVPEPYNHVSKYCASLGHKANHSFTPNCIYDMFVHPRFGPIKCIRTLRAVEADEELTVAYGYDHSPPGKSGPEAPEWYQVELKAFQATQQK
Experiment: Inhibition of human SET7/9
Conditions: not given

SMILES	inhibition
Nc1ncnc2c1ncn2[C@@H]1O[C@H](C[C@@H](N)CC[C@H](N)C(=O)O)[C@@H](O)[C@H]1O [SINEFUNGIN]	Active

System: not listed separately
Experiment: Aqueous solubility of the compound
Format: physicochemical
Conditions: buffer

SMILES	solubility [µM]
Cc1[nH]c2c(=O)n(C3CCNCC3)ccc2c1Cl	> 500

System: not listed separately
Experiment: Dissociation constant, pKa of the compound
Format: physicochemical
Conditions: not given

SMILES	pKa
O=C(NCc1ccc(CNCc2ncc[nH]2)cc1)c1csc2nc[nH]c(=O)c12	6.5
NCc1ccc(CNC(=O)c2csc3nc[nH]c(=O)c23)cc1	14.4

System: not listed separately
Experiment: Selectivity ratio for Escherichia coli TrmD over human PRMT1
Conditions: not given

SMILES	Selectivity ratio
NC1CCN(Cc2ccc(CNC(=O)c3csc4nc[nH]c(=O)c34)cc2)CC1	50
O=C(NCc1ccc(CNCc2ncc[nH]2)cc1)c1csc2nc[nH]c(=O)c12	50
NCc1ccc(CNC(=O)c2csc3nc[nH]c(=O)c23)cc1	50
O=C(NCc1ccc(CN2CCNCC2)cc1)c1csc2nc[nH]c(=O)c12	50
NCCNCc1ccc(CNC(=O)c2csc3nc[nH]c(=O)c23)cc1	50
NCCN1CCN(Cc2ccc(CNC(=O)c3csc4nc[nH]c(=O)c34)cc2)CC1	50
O=C(NCc1ccc(CN2CCC(O)CC2)cc1)c1csc2nc[nH]c(=O)c12	50
NC1CCCN(Cc2ccc(CNC(=O)c3csc4nc[nH]c(=O)c34)cc2)C1 (stereo not drawn)	50
N=C(NCc1ccc(CNC(=O)c2csc3nc[nH]c(=O)c23)cc1)NC1CC1	50
O=C(NCc1ccc(CN2CCC(O)C2)cc1)c1csc2nc[nH]c(=O)c12 (stereo not drawn)	50

Target: T1, Histone-lysine N-methyltransferase SETD7 (Homo sapiens)
Experiment: Inhibition of human SET7/9 at 20 uM relative to control
Conditions: not given

SMILES	inhibition [%]
NC1CCN(Cc2ccc(CNC(=O)c3csc4nc[nH]c(=O)c34)cc2)CC1	< 10
O=C(NCc1ccc(CNCc2ncc[nH]2)cc1)c1csc2nc[nH]c(=O)c12	< 10
NCc1ccc(CNC(=O)c2csc3nc[nH]c(=O)c23)cc1	< 10
O=C(NCc1ccc(CN2CCNCC2)cc1)c1csc2nc[nH]c(=O)c12	< 10
NCCNCc1ccc(CNC(=O)c2csc3nc[nH]c(=O)c23)cc1	< 10
NCCN1CCN(Cc2ccc(CNC(=O)c3csc4nc[nH]c(=O)c34)cc2)CC1	< 10
O=C(NCc1ccc(CN2CCC(O)CC2)cc1)c1csc2nc[nH]c(=O)c12	< 10
NC1CCCN(Cc2ccc(CNC(=O)c3csc4nc[nH]c(=O)c34)cc2)C1 (stereo not drawn)	< 10
N=C(NCc1ccc(CNC(=O)c2csc3nc[nH]c(=O)c23)cc1)NC1CC1	< 10
O=C(NCc1ccc(CN2CCC(O)C2)cc1)c1csc2nc[nH]c(=O)c12 (stereo not drawn)	< 10

Target: Protein arginine N-methyltransferase 1 (Homo sapiens) (UniProt Q99873)
Experiment: Inhibition of human PRMT1 at 20 uM relative to control
Conditions: not given

Protein arginine N-methyltransferase 1 (Homo sapiens), sequence (Q99873 whole entry, looked up): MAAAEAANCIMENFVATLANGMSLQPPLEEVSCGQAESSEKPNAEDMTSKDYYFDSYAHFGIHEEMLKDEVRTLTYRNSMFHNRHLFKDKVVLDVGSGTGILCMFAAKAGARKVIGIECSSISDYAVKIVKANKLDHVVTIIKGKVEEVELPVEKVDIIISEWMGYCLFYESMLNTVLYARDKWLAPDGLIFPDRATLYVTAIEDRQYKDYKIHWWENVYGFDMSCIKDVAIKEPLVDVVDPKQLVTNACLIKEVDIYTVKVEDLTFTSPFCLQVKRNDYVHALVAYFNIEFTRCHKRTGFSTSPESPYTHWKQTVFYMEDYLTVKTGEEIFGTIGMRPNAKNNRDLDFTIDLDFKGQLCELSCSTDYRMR

SMILES	inhibition [%]
NC1CCN(Cc2ccc(CNC(=O)c3csc4nc[nH]c(=O)c34)cc2)CC1	< 10
O=C(NCc1ccc(CNCc2ncc[nH]2)cc1)c1csc2nc[nH]c(=O)c12	< 10
NCc1ccc(CNC(=O)c2csc3nc[nH]c(=O)c23)cc1	< 10
O=C(NCc1ccc(CN2CCNCC2)cc1)c1csc2nc[nH]c(=O)c12	< 10
NCCNCc1ccc(CNC(=O)c2csc3nc[nH]c(=O)c23)cc1	< 10
NCCN1CCN(Cc2ccc(CNC(=O)c3csc4nc[nH]c(=O)c34)cc2)CC1	< 10
O=C(NCc1ccc(CN2CCC(O)CC2)cc1)c1csc2nc[nH]c(=O)c12	< 10
NC1CCCN(Cc2ccc(CNC(=O)c3csc4nc[nH]c(=O)c34)cc2)C1 (stereo not drawn)	< 10
N=C(NCc1ccc(CNC(=O)c2csc3nc[nH]c(=O)c23)cc1)NC1CC1	< 10
O=C(NCc1ccc(CN2CCC(O)C2)cc1)c1csc2nc[nH]c(=O)c12 (stereo not drawn)	< 10

System: Haemophilus influenzae
Experiment: Antibacterial activity against recombinant Haemophilus influenzae harboring acrB::cap mutant assessed as growth inhibition by broth microdilution method
Format: functional
Conditions: not given

SMILES	MIC [µM]
O=C(NCc1ccc(CN2CCC(O)C2)cc1)c1csc2nc[nH]c(=O)c12 (stereo not drawn)	3.1

System: not listed separately
Experiment: Selectivity ratio of IC50 for Staphylococcus aureus TrmD to IC50 for Escherichia coli TrmD
Conditions: not given

SMILES	Ratio IC50
NC1CCN(Cc2ccc(CNC(=O)c3csc4nc[nH]c(=O)c34)cc2)CC1	5
O=C(NCc1ccc(CNCc2ncc[nH]2)cc1)c1csc2nc[nH]c(=O)c12	5
NCc1ccc(CNC(=O)c2csc3nc[nH]c(=O)c23)cc1	5
NCCNCc1ccc(CNC(=O)c2csc3nc[nH]c(=O)c23)cc1	5

System: not listed separately
Experiment: Selectivity ratio of IC50 for Escherichia coli TrmD to IC50 for Pseudomonas aeruginosa TrmD
Conditions: not given

SMILES	Ratio IC50
NC1CCN(Cc2ccc(CNC(=O)c3csc4nc[nH]c(=O)c34)cc2)CC1	10
O=C(NCc1ccc(CNCc2ncc[nH]2)cc1)c1csc2nc[nH]c(=O)c12	10
NCc1ccc(CNC(=O)c2csc3nc[nH]c(=O)c23)cc1	10
NCCNCc1ccc(CNC(=O)c2csc3nc[nH]c(=O)c23)cc1	10

System: not listed separately
Experiment: Inhibition of Pseudomonas aeruginosa TrmD using S-[methyl-3H] adenosyl-L-methionine as substrate assessed as leucine-tRNA methylation after 1 hr by scintillation proximity assay
Conditions: not given
Outline: (§1)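 Radiometric SPA: TrmD in 50 mM HEPES pH 7.5 with 5 mM MgCl2 (E. coli and K. pneumoniae 10 nM, S. aureus 10 nM, P. aeruginosa 5 nM, H. influenzae 4 nM in enzyme reagent), mixed 1:1 with a reagent of 0.05 μM [3H]SAM, 2 μM unlabelled SAM and 2 μM synthetic E. coli leucine-tRNA. Compounds are 2-fold serial DMSO dilutions. Incubation is 1 h at room temperature.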

SMILES	IC50 [µM]
NC1CCN(Cc2ccc(CNC(=O)c3csc4nc[nH]c(=O)c34)cc2)CC1	< 0.039
O=C(NCc1ccc(CNCc2ncc[nH]2)cc1)c1csc2nc[nH]c(=O)c12	0.067
NCc1ccc(CNC(=O)c2csc3nc[nH]c(=O)c23)cc1	0.098
NCCNCc1ccc(CNC(=O)c2csc3nc[nH]c(=O)c23)cc1	0.044

System: Klebsiella pneumoniae
Experiment: Inhibition of Klebsiella pneumoniae TrmD using S-[methyl-3H] adenosyl-L-methionine as substrate assessed as leucine-tRNA methylation after 1 hr by scintillation proximity assay
Conditions: not given
Outline: as §1

SMILES	IC50 [µM]
NC1CCN(Cc2ccc(CNC(=O)c3csc4nc[nH]c(=O)c34)cc2)CC1	0.35
O=C(NCc1ccc(CNCc2ncc[nH]2)cc1)c1csc2nc[nH]c(=O)c12	0.31
NCc1ccc(CNC(=O)c2csc3nc[nH]c(=O)c23)cc1	0.83
NCCNCc1ccc(CNC(=O)c2csc3nc[nH]c(=O)c23)cc1	0.61

System: not listed separately
Experiment: Inhibition of Acinetobacter baumannii TrmD using S-[methyl-3H] adenosyl-L-methionine as substrate assessed as leucine-tRNA methylation after 1 hr by scintillation proximity assay
Conditions: not given

SMILES	IC50 [µM]
NC1CCN(Cc2ccc(CNC(=O)c3csc4nc[nH]c(=O)c34)cc2)CC1	0.58
O=C(NCc1ccc(CNCc2ncc[nH]2)cc1)c1csc2nc[nH]c(=O)c12	0.23
NCc1ccc(CNC(=O)c2csc3nc[nH]c(=O)c23)cc1	0.61
NCCNCc1ccc(CNC(=O)c2csc3nc[nH]c(=O)c23)cc1	0.74

System: not listed separately
Experiment: Inhibition of Haemophilus influenzae TrmD using S-[methyl-3H] adenosyl-L-methionine as substrate assessed as leucine-tRNA methylation after 1 hr by scintillation proximity assay
Conditions: not given
Outline: as §1

SMILES	IC50 [µM]
NC1CCN(Cc2ccc(CNC(=O)c3csc4nc[nH]c(=O)c34)cc2)CC1	0.33
O=C(NCc1ccc(CNCc2ncc[nH]2)cc1)c1csc2nc[nH]c(=O)c12	1.5
NCc1ccc(CNC(=O)c2csc3nc[nH]c(=O)c23)cc1	0.56
O=C(NCc1ccc(CN2CCNCC2)cc1)c1csc2nc[nH]c(=O)c12	1.6
NCCNCc1ccc(CNC(=O)c2csc3nc[nH]c(=O)c23)cc1	0.33
NCCN1CCN(Cc2ccc(CNC(=O)c3csc4nc[nH]c(=O)c34)cc2)CC1	0.44
O=C(NCc1ccc(CN2CCC(O)CC2)cc1)c1csc2nc[nH]c(=O)c12	1.3
NC1CCCN(Cc2ccc(CNC(=O)c3csc4nc[nH]c(=O)c34)cc2)C1 (stereo not drawn)	0.66
N=C(NCc1ccc(CNC(=O)c2csc3nc[nH]c(=O)c23)cc1)NC1CC1	0.49
Nc1ncnc2c1ncn2[C@@H]1O[C@H](C[C@@H](N)CC[C@H](N)C(=O)O)[C@@H](O)[C@H]1O [SINEFUNGIN]	1.9
O=C(NCc1ccc(CN2CCC(O)C2)cc1)c1csc2nc[nH]c(=O)c12 (stereo not drawn)	0.37

System: not listed separately
Experiment: Inhibition of Staphylococcus aureus TrmD using S-[methyl-3H] adenosyl-L-methionine as substrate assessed as leucine-tRNA methylation after 1 hr by scintillation proximity assay
Conditions: not given
Outline: as §1

SMILES	IC50 [µM]
NC1CCN(Cc2ccc(CNC(=O)c3csc4nc[nH]c(=O)c34)cc2)CC1	1.2
O=C(NCc1ccc(CNCc2ncc[nH]2)cc1)c1csc2nc[nH]c(=O)c12	8.2
NCc1ccc(CNC(=O)c2csc3nc[nH]c(=O)c23)cc1	4.3
O=C(NCc1ccc(CN2CCNCC2)cc1)c1csc2nc[nH]c(=O)c12	7.6
NCCNCc1ccc(CNC(=O)c2csc3nc[nH]c(=O)c23)cc1	7.4
NCCN1CCN(Cc2ccc(CNC(=O)c3csc4nc[nH]c(=O)c34)cc2)CC1	2.7
O=C(NCc1ccc(CN2CCC(O)CC2)cc1)c1csc2nc[nH]c(=O)c12	7.3
NC1CCCN(Cc2ccc(CNC(=O)c3csc4nc[nH]c(=O)c34)cc2)C1 (stereo not drawn)	5.2
N=C(NCc1ccc(CNC(=O)c2csc3nc[nH]c(=O)c23)cc1)NC1CC1	2.9
Nc1ncnc2c1ncn2[C@@H]1O[C@H](C[C@@H](N)CC[C@H](N)C(=O)O)[C@@H](O)[C@H]1O [SINEFUNGIN]	160
O=C(NCc1ccc(CN2CCC(O)C2)cc1)c1csc2nc[nH]c(=O)c12 (stereo not drawn)	4.4

System: not listed separately
Experiment: Inhibition of Escherichia coli TrmD using S-[methyl-3H] adenosyl-L-methionine as substrate assessed as leucine-tRNA methylation after 1 hr by scintillation proximity assay
Conditions: not given
Outline: as §1

SMILES	IC50 [µM]
NC1CCN(Cc2ccc(CNC(=O)c3csc4nc[nH]c(=O)c34)cc2)CC1	0.18
O=C(NCc1ccc(CNCc2ncc[nH]2)cc1)c1csc2nc[nH]c(=O)c12	0.52
NCc1ccc(CNC(=O)c2csc3nc[nH]c(=O)c23)cc1	0.91
O=C(NCc1ccc(CN2CCNCC2)cc1)c1csc2nc[nH]c(=O)c12	0.89
NCCNCc1ccc(CNC(=O)c2csc3nc[nH]c(=O)c23)cc1	0.44
NCCN1CCN(Cc2ccc(CNC(=O)c3csc4nc[nH]c(=O)c34)cc2)CC1	0.4
O=C(NCc1ccc(CN2CCC(O)CC2)cc1)c1csc2nc[nH]c(=O)c12	0.44
NC1CCCN(Cc2ccc(CNC(=O)c3csc4nc[nH]c(=O)c34)cc2)C1 (stereo not drawn)	0.33
N=C(NCc1ccc(CNC(=O)c2csc3nc[nH]c(=O)c23)cc1)NC1CC1	0.19
Nc1ncnc2c1ncn2[C@@H]1O[C@H](C[C@@H](N)CC[C@H](N)C(=O)O)[C@@H](O)[C@H]1O [SINEFUNGIN]	11
O=C(NCc1ccc(CN2CCC(O)C2)cc1)c1csc2nc[nH]c(=O)c12 (stereo not drawn)	0.42
